Assay outcomes as filed in PubChem.
ANO1 block – mouse TMEM16A channel inhibition, primary screen; HEK293 TMEM16A/YFP iodide influx fluorescence, ionomycin; normalized B-score (activity score, 25-100; higher = stronger inhibition) at 10 µM; 1.2% of 310,000 active; AID 588511;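 active means ratio plate-corrected score three or more library SD toward inhibition, starting fluorescence score within five deviations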;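 further: score derived from kinetic fluorescence span divided by baseline fluorescence per well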
Target sequence (Q8BHY3 whole entry, looked up): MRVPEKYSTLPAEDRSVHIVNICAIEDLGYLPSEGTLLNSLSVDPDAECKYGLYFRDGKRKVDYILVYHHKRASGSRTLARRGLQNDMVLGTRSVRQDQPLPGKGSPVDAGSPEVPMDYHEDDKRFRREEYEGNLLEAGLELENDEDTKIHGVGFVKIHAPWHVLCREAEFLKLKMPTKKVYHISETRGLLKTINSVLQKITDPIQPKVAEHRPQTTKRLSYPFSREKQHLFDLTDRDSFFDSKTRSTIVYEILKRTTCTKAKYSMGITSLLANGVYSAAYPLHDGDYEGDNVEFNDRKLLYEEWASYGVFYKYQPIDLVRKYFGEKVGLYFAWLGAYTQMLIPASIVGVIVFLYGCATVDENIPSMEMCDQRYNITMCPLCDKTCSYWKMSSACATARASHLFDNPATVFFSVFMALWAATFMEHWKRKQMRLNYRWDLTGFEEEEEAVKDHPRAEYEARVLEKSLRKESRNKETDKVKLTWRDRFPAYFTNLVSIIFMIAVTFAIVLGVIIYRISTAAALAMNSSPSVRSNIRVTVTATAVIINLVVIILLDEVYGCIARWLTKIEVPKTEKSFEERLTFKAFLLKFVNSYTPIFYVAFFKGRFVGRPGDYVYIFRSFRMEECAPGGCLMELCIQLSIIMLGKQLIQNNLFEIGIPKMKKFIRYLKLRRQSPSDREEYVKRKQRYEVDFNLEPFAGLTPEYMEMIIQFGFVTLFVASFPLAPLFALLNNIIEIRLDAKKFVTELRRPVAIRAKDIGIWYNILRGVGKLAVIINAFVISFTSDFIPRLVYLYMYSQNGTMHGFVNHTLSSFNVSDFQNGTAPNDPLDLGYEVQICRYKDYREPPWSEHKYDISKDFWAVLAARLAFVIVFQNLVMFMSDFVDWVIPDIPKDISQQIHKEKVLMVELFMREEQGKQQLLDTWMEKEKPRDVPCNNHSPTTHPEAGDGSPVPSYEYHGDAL
DAGLB inh – diacylglycerol lipase beta (human) inhibition. Q8NCG7. HEK293T DAGLB membrane lysate, EnzChek fluorogenic substrate. inhibition, % at 5.17 µM. 0.059% of 340,000 active; in the data active means inhibition above about 34%;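 further: 0% = enzyme with vehicle and 100% = wells lacking enzyme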
ANO1 activ – activates or potentiates the mouse TMEM16A chloride channel | B-score at 10 µM | HEK293 TMEM16A/YFP-H148Q/I152L, iodide quench fluorescence; hits give low values | Q8BHY3 | 0.3% of 340,000 active;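 active means fluorescence-ratio B-score plate-corrected deviation score at least 3 library SD below zero, with starting fluorescence score within 5 deviations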;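 further: channel opened by trigger with iodide after compound preincubation; score built on the fluorescence ratio of max minus min over baseline; more negative score means more quench and so TMEM16A activation or potentiation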
MT1-MMP act inh – blocks activation of human MT1-MMP | GFP/RFP ratio change, % at 20 µM | P50281 | 0.061% of 360,000 active | HT1080 RFP-PRO-GFP cells, GFP/RFP ratio fluorescence, overnight; percent of plate control window, DMSO zero;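 active means GFP/RFP ratio change of at least 30% with cell ATP level not reduced by more than half and red fluorescence within 50% of control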
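Test system: HT1080 RFP-PRO-GFP cells; Benchmarks: DMSO and RFP-L50D-GFP cell wells; Timing: cells overnight before dosing, compound overnight, 37 °C, 5% CO2; Compound: one 20 µM compound dose with 1% DMSO; Read-out: GFP/RFP fluorescence ratio.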
TMEM16A reconf – re-confirmation of mouse TMEM16A chloride channel inhibitors; shares compounds with ANO1 block; HEK293 TMEM16A/YFP-H148Q, iodide quench fluorescence; ionomycin added to raise cell calcium; inhibition, % at 10 µM; 39% of 2,300 active; AID 652189;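 active means mean duplicate percent inhibition, scaled so buffer wells are 0 and the reference blocker 100, over three buffer SD above buffer mean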
HEK293 Ca mobil – counter-screen for TMEM16A inhibitors: effect on calcium mobilization | shares compounds with ANO1 block | TMEM16A/YFP HEK293, Fluo4 calcium mobilization | calcium response (% of ionomycin), % at 10 µM | 2% of 2,300 active | AID 652231;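 active means duplicate-averaged calcium signal over 20% of the ionomycin maximum, relative to buffer baseline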;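 further: each well's signal is peak minus trough fluorescence divided by its pre-addition baseline; 0% = buffer wells and 100% = ionomycin wells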
Parental YFP cnt – acts in parental YFP-HEK293 cells lacking TMEM16A, counter-screen; shares compounds with ANO1 block; iodide YFP quench, ionomycin; YFP ratio F(max-min)/F0 at 10 µM; 2,300 tested, under 10 active;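 active means yellow fluorescent protein signal ratio exceeding the buffer control mean by over 5 SD of those controls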;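 further: ratio is mean of duplicate wells from kinetic YFP trace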
ClC-1 inh – selectivity of TMEM16A inhibitors: inhibition of rat ClC-1 chloride channel. CHO ClC-1-YFP, iodide influx fluorescence quench; iodide control reads 0, buffer control 100. 2,300 tested, under 10 active. shares compounds with ANO1 block. ratio percent, % at 10 µM;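 active means duplicate-mean ratio percent above the mean of iodide-only control wells, which defines zero, plus 5 of their SD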;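 further: higher percent means stronger block of ClC-1 iodide influx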
Active calls of the source: *; i = inactive; nt = no result given. Compounds with a hit are over-represented: about 1.3% of the library has one in this group of screens.

SMILES	ANO1 block	DAGLB inh	ANO1 activ	MT1-MMP act inh	TMEM16A reconf	HEK293 Ca mobil	Parental YFP cnt	ClC-1 inh
Cc1ccccc1C(=O)NN1C(=O)CSC1=S	i	0	i	4	nt	nt	nt	nt
Cc1ccc(COC(=O)CN2C(=O)NC3(CCCCC3C)C2=O)cc1 (stereo not given)	nt	5	i	1	nt	nt	nt	nt
COc1ccc(C(c2c[nH]c3ccccc23)c2c[nH]c3ccccc23)cc1O	100*	4	i	3	32%*	i	-0.88	-1
Nc1ncnc2c1ncn2[C@@H]1O[C@H](CNC(=O)[C@H](N)Cc2cscn2)[C@@H](O)[C@H]1O	nt	-2	nt	1	nt	nt	nt	nt
Cc1oc(-c2ccc(Cl)cc2)nc1CN1CCCC(C(=O)NC2CC2)C1 (stereo not given)	i	4	i	1	nt	nt	nt	nt
Cc1cc(C(=O)OCC(=O)Nc2ccccc2C)c(C)o1	nt	-2	i	-2	nt	nt	nt	nt
Cc1ccc(S(=O)(=O)Nc2nc3ccccc3nc2NCc2ccco2)cc1C	100*	9	i	-16	i	i	-0.97	-15
CC(=O)Nc1ccc(NC(=O)CSc2nnc(-c3ccc4c(c3)OCO4)o2)cc1	nt	1	i	-1	nt	nt	nt	nt
CCN(CC)c1nc(OCCNC(=O)Nc2ccccc2)nc(N(CC)CC)n1	100*	-15	i	-7	20%*	i	-1	-11
CC[C@]12c3[nH]c4ccc(Cl)cc4c3CCN1C(=O)[C@@H](CC(=O)NC/C=C(\C)CCC=C(C)C)C[C@@H]2C(=O)N1CCN(C(=O)C2CC2)CC1	nt	2	nt	-23	nt	nt	nt	nt
COc1cccc(C2c3c(oc4ccccc4c3=O)C(=O)N2Cc2ccco2)c1 (stereo not given)	i	0	i	0	nt	nt	nt	nt
COc1c(C(O)CC(C)C)ccc2c1C(=O)OCc1cc(C)cc(O)c1O2 (stereo not given)	25*	1	i	1	22%*	i	-0.97	-12
CN=C1c2cc3cc(OC)ccc3n2CCN1Cc1ccccc1	nt	1	i	3	nt	nt	nt	nt
CCOC(=O)CCSc1nc(C)cc(C(F)(F)F)c1C#N	i	-11	i	-118	nt	nt	nt	nt
CCOC(=O)N1CCC(=C2c3ccc(Cl)cc3CCc3cccnc32)CC1	25*	1	i	-8	i	i	-1.1	-16
Cc1cc(Cl)ccc1OCC(=O)NC(=S)Nc1ccccc1N1CCOCC1	i	-1	i	-3	nt	nt	nt	nt
COc1ccc(Cc2noc(CN3CCN(c4ccc(Cl)cn4)CC3)n2)cc1OC	100*	-1	i	3	28%*	i	-0.99	6
O=C(c1ccc(-c2ccccc2)cc1)c1ccccc1C(=O)N1CCOCC1	100*	0	i	2	i	i	-1.2	-10
C[C@@H]1CN([C@H](C)CO)C(=O)c2cc(Br)cnc2O[C@@H]1CN(C)Cc1ccc(-c2ccccc2)cc1	nt	-2	nt	-3	nt	nt	nt	nt
CC/C(=N\OC(=O)c1ccc(OC(C)C)cc1)c1ccc(C)cc1	100*	-20	i	-2	i	i	-1.3	-23
CCCC1CC(C)(c2csc(Nc3ccc(OCC)cc3)n2)OC1=O (stereo not given)	100*	-2	i	4	31%*	i	-0.95	-20
Cn1ncc2c(N3CCN(c4ccc(Cl)c(Cl)c4)CC3)ncnc21	25*	3	i	7	i	i	-1.1	-16
CCSc1nnc(-c2cc(Br)ccc2N=Cc2c(C)[nH]n(-c3ccccc3)c2=O)c(=O)[nH]1	100*	9	i	0	21%*	20%*	-0.97	-22
COc1ccc(-c2noc(CN(C(=O)c3cccs3)C(C)C)n2)cc1	100*	-2	i	4	i	i	-0.96	1
CCOC(=O)N1CCC(N2Cc3cccc(C(=O)NCC4CCN(CC(C)C)C4)c3C2=O)CC1 (stereo not given)	100*	-2	i	3	i	i	-1.3	-6
SMILES	ANO1 block	DAGLB inh	ANO1 activ	MT1-MMP act inh	TMEM16A reconf	HEK293 Ca mobil	Parental YFP cnt	ClC-1 inh
C#CCOCCOCCOCCNc1nc(N2CCN(C(=O)CCCCCCCCCCNC(=O)Cn3cc(C[C@@H](C)O)nn3)CC2)nc(N2CCN(C(=O)CCCCCCCCCCNC(=O)[C@H](CCCCN)n3cc(C[C@@H](C)CC)nn3)CC2)n1	i	2	i	10	nt	nt	nt	nt
CCC(=O)N(c1ccc(C(=O)O)cc1)c1nc(-c2ccc(OC)cc2)c(C)s1	i	3	i	0	nt	nt	nt	nt
COCCN(C(=S)Nc1ccc(C(C)C)cc1)C(C)c1cccs1 (stereo not given)	25*	-9	i	2	i	i	-0.85	-13
C(/C=C/c1ccccc1)=N/N1CCN(c2ccccc2)CC1	25*	-1	i	-1	i	i	-0.93	-12
COc1ccccc1C1(O)CCN(CC(=O)Nc2nc(-c3ccccc3)cs2)CC1	100*	-3	i	-5	23%*	i	-0.73	-2
O=C(NCc1cccnc1)c1ccc(COc2ccccc2Cl)cc1	25*	-1	i	3	19%*	i	-1.1	0
CC(C)c1ccc(C(C)NC(=S)NC2CCCCC2)cc1 (stereo not given)	25*	-4	i	-1	26%*	i	-1	-2
O=c1[nH]c(SCc2ccccc2Cl)nc2c1CCC2	i	4	i	4	nt	nt	nt	nt
N#C/C(=N/Nc1ccccc1[N+](=O)[O-])C(N)=S	i	15	i	13	nt	nt	nt	nt
COc1ccc(-c2noc(CN(C(=O)c3ccc4c(c3)OCO4)C(C)C)n2)cc1	i	-6	i	-1	nt	nt	nt	nt
CCN1C(=O)/C(=C/C=C2/SCCN2C)SC1=S	i	-7	i	-52	24%*	i	-0.59	17
CC1Oc2ccc(C#N)cc2N(Cc2ccccc2OC(F)(F)F)C1=O (stereo not given)	nt	nt	nt	-10	nt	nt	nt	nt
CC(NC(=S)NC1CCCCC1)c1ccc(C(C)(C)C)cc1 (stereo not given)	25*	-9	i	4	i	i	-0.78	2
CCOC(=O)c1nnn(-c2nonc2-n2cccc2)c1CN1CCC(C)CC1	100*	-20	nt	-22	18%*	i	-1.2	-3
CCc1cc(C(=O)NC2CCCc3c2cnn3-c2ccc(F)cc2F)no1 (stereo not given)	nt	-1	nt	-3	nt	nt	nt	nt
C[C@H](CO)N1C[C@H](C)[C@@H](CN(C)Cc2ccc3cccnc3c2)OCc2cnnn2CCCC1=O	nt	-1	nt	3	nt	nt	nt	nt
c1ccc(C(Cc2nc(-c3ccncc3)no2)c2ccccc2)cc1	100*	-5	i	-4	24%*	i	-0.99	-20
O=C(COCc1nc2ccccc2c(=O)[nH]1)NC1CCCC1	100*	1	i	-1	i	i	-1.1	-8
